Assay results: the RNAGym collection of RNA variant scans (doi:10.1038/s41586-018-0170-7)

B1: tRNA (parent)
chain: GUUCCGUUGGCGUAAUGGUAACGCGUCUCCCUCCUAAGGAGAAGACUGCGGGUUCGAGUCCCGUACGGAACG

Variants of: B1
Assay: yeast fitness, log relative to wild type (ln ratio); higher = fitter; tRNA-Arg(CCU), competitive growth, 37 C, 1 M NaCl
Outline: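 BY4742 cells without the chromosomal tRNA-Arg(CCU) gene carried a combinatorial variant library on a HIS3 centromeric plasmid, from two independent transformations. After 4 generations in SC-HIS at 30 °C, pools spent ~6.5 generations (~26.5 h) in SC-HIS 1M NaCl at 37 °C, giving three outputs per input, and 125 bp paired-end Illumina reads counted the variants. Fitness is the natural log of each genotype's generations over the wild type's, with generations taken as OD-scaled log2 output/input frequency weighted by inverse variance across replicates.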

Variant | yeast fitness (ln)
GCUCCUUUGGCGUAAUGGUAACGCGUUUCCCUCCUAAGGAGAAGACUGCGGGUUCGAGUCCCGUAUGGAGCG [U2C G6U C27U C66U A70G] | -0.215
AGUCCUUUGGCGUAAUGGUAACGCGUCUCCCUCCUAAGGAGACGAUUGCGGGUUCGAGUCCCGUAAGGGUUG [G1A U2G G6U A43C C46U C66A A69G A70U C71U] | -0.314
GGUCCAUUGGCGUAAUGGUAACGCGUCUCCCUCCUAAGGAGAAGACUGCGGGUUCGAGUCCCGUACGGAGUG [U2G G6A A70G C71U] | -0.142
GUUCCAUUGGCGUAAUGGUAACGCGUCUCCCUCCUAAGGAGACGACUGCGGGUUCGAGUCCCGUAUGGGGUG [G6A A43C C66U A69G A70G C71U] | -0.261
AGUCCGUUGGCGUAAUGGUAACGCGUCUCCCUCCUAAGGAGAAGAUUGCGGGUUCGAGUCCCGUACGGGUUG [G1A U2G C46U A69G A70U C71U] | -0.0215
GGUCCGUUGGCGUAAUGGUAACGCGUUUCCCUCCUAAGGAGAAGACUGCGGGUUCGAGUCCCGUAAGGGUUG [U2G C27U C66A A69G A70U C71U] | -0.431
AGUCCAUUGGCGUAAUGGUAACGCGUCUCCCUCCUAAGGAGACGAUUGCGGGUUCGAGUCCCGUACGGGAUG [G1A U2G G6A A43C C46U A69G C71U] | -0.206
AGUCCUUUGGCGUAAUGGUAACGCGUUUCCCUCCUAAGGAGACGAUUGCGGGUUCGAGUCCCGUAAGGAAUG [G1A U2G G6U C27U A43C C46U C66A C71U] | -0.41
GGUCCUUUGGCGUAAUGGUAACGCGUUUCCCUCCUAAGGAGACGAUUGCGGGUUCGAGUCCCGUAAGGAUCG [U2G G6U C27U A43C C46U C66A A70U] | -0.017
GUUCCUUUGGCGUAAUGGUAACGCGUCUCCCUCCUAAGGAGAAGACUGCGGGUUCGAGUCCCGUACGGGGUG [G6U A69G A70G C71U] | -0.282
GUUCCUUUGGCGUAAUGGUAACGCGUCUCCCUCCUAAGGAGAAGACUGCGGGUUCGAGUCCCGUAUGGGUUG [G6U C66U A69G A70U C71U] | -0.481
GGUCCGUUGGCGUAAUGGUAACGCGUCUCCCUCCUAAGGAGAAGACUGCGGGUUCGAGUCCCGUAUGGGGCG [U2G C66U A69G A70G] | -0.151
AGUCCAUUGGCGUAAUGGUAACGCGUUUCCCUCCUAAGGAGAAGAUUGCGGGUUCGAGUCCCGUACGGGUCG [G1A U2G G6A C27U C46U A69G A70U] | -0.233
GCUCCGUUGGCGUAAUGGUAACGCGUCUCCCUCCUAAGGAGACGAUUGCGGGUUCGAGUCCCGUAAGGGUCG [U2C A43C C46U C66A A69G A70U] | -0.0111
GGUCCUUUGGCGUAAUGGUAACGCGUCUCCCUCCUAAGGAGACGAUUGCGGGUUCGAGUCCCGUAAGGAACG [U2G G6U A43C C46U C66A] | -0.205
AUUCCUUUGGCGUAAUGGUAACGCGUCUCCCUCCUAAGGAGAAGAUUGCGGGUUCGAGUCCCGUACGGGAUG [G1A G6U C46U A69G C71U] | -0.297
GCUCCUUUGGCGUAAUGGUAACGCGUUUCCCUCCUAAGGAGACGACUGCGGGUUCGAGUCCCGUAUGGGGCG [U2C G6U C27U A43C C66U A69G A70G] | -0.426
GUUCCAUUGGCGUAAUGGUAACGCGUUUCCCUCCUAAGGAGAAGACUGCGGGUUCGAGUCCCGUACGGAUCG [G6A C27U A70U] | -0.17
AGUCCGUUGGCGUAAUGGUAACGCGUUUCCCUCCUAAGGAGACGAUUGCGGGUUCGAGUCCCGUACGGGUUG [G1A U2G C27U A43C C46U A69G A70U C71U] | -0.399

Variant | yeast fitness (ln)
GGUCCUUUGGCGUAAUGGUAACGCGUUUCCCUCCUAAGGAGACGAUUGCGGGUUCGAGUCCCGUAAGGAAUG [U2G G6U C27U A43C C46U C66A C71U] | -0.363
AUUCCUUUGGCGUAAUGGUAACGCGUCUCCCUCCUAAGGAGACGACUGCGGGUUCGAGUCCCGUACGGAUUG [G1A G6U A43C A70U C71U] | -0.303
GCUCCUUUGGCGUAAUGGUAACGCGUCUCCCUCCUAAGGAGAAGACUGCGGGUUCGAGUCCCGUAAGGAGUG [U2C G6U C66A A70G C71U] | -0.0156
AGUCCAUUGGCGUAAUGGUAACGCGUUUCCCUCCUAAGGAGACGACUGCGGGUUCGAGUCCCGUACGGAGCG [G1A U2G G6A C27U A43C A70G] | -0.381
GCUCCUUUGGCGUAAUGGUAACGCGUUUCCCUCCUAAGGAGACGAUUGCGGGUUCGAGUCCCGUAAGGGGCG [U2C G6U C27U A43C C46U C66A A69G A70G] | -0.051
GGUCCAUUGGCGUAAUGGUAACGCGUUUCCCUCCUAAGGAGACGAUUGCGGGUUCGAGUCCCGUAAGGGAUG [U2G G6A C27U A43C C46U C66A A69G C71U] | -0.283
GGUCCAUUGGCGUAAUGGUAACGCGUUUCCCUCCUAAGGAGACGACUGCGGGUUCGAGUCCCGUAAGGAUCG [U2G G6A C27U A43C C66A A70U] | -0.176
AGUCCAUUGGCGUAAUGGUAACGCGUUUCCCUCCUAAGGAGAAGAUUGCGGGUUCGAGUCCCGUAUGGAGUG [G1A U2G G6A C27U C46U C66U A70G C71U] | -0.243
GCUCCGUUGGCGUAAUGGUAACGCGUUUCCCUCCUAAGGAGAAGAUUGCGGGUUCGAGUCCCGUAUGGGGUG [U2C C27U C46U C66U A69G A70G C71U] | -0.281
GUUCCAUUGGCGUAAUGGUAACGCGUUUCCCUCCUAAGGAGAAGAUUGCGGGUUCGAGUCCCGUACGGAGUG [G6A C27U C46U A70G C71U] | -0.206
GCUCCGUUGGCGUAAUGGUAACGCGUCUCCCUCCUAAGGAGACGAUUGCGGGUUCGAGUCCCGUAUGGAAUG [U2C A43C C46U C66U C71U] | -0.19
GCUCCAUUGGCGUAAUGGUAACGCGUUUCCCUCCUAAGGAGACGACUGCGGGUUCGAGUCCCGUAUGGAUCG [U2C G6A C27U A43C C66U A70U] | -0.091
GGUCCUUUGGCGUAAUGGUAACGCGUUUCCCUCCUAAGGAGACGACUGCGGGUUCGAGUCCCGUAAGGAGCG [U2G G6U C27U A43C C66A A70G] | -0.214
AUUCCGUUGGCGUAAUGGUAACGCGUUUCCCUCCUAAGGAGACGAUUGCGGGUUCGAGUCCCGUACGGAGUG [G1A C27U A43C C46U A70G C71U] | -0.153
GCUCCUUUGGCGUAAUGGUAACGCGUUUCCCUCCUAAGGAGACGAUUGCGGGUUCGAGUCCCGUAUGGGUCG [U2C G6U C27U A43C C46U C66U A69G A70U] | -0.3
AGUCCUUUGGCGUAAUGGUAACGCGUCUCCCUCCUAAGGAGAAGAUUGCGGGUUCGAGUCCCGUACGGAUUG [G1A U2G G6U C46U A70U C71U] | -0.511
GGUCCUUUGGCGUAAUGGUAACGCGUUUCCCUCCUAAGGAGACGAUUGCGGGUUCGAGUCCCGUAUGGGGUG [U2G G6U C27U A43C C46U C66U A69G A70G C71U] | -0.369
GGUCCGUUGGCGUAAUGGUAACGCGUUUCCCUCCUAAGGAGAAGACUGCGGGUUCGAGUCCCGUAAGGGGCG [U2G C27U C66A A69G A70G] | -0.15
GGUCCAUUGGCGUAAUGGUAACGCGUCUCCCUCCUAAGGAGAAGACUGCGGGUUCGAGUCCCGUACGGGAUG [U2G G6A A69G C71U] | -0.113
